Tests used:
Mus musculus [1] = test: Inhibition of PQW-writhing in mice on subcutaneous administration at dose 10 mg/kg; type: functional; details: sc
Mus musculus [2] = test: Inhibition of PQW-writhing in mice on subcutaneous administration at dose 10 mg/kg; Moderate activity in the range of 35-69%.; type: functional; details: sc
Mus musculus [3] = test: inhibition of PQW-writhing in mice on subcutaneous administration at dose 10 mg/kg. compound showed moderate activity in the range of 35-69%.; type: functional; details: sc
Mus musculus [4] = test: inhibition of PQW-writhing in mice on subcutaneous administration at dose 10 mg/kg. compound showed slight activity in the range of 10-34%; type: functional; details: sc
Mus musculus [5] = test: inhibition of PQW-writhing in mice on subcutaneous administration at dose 10 mg/kg. compound showed slight activity in the range of 10-34%,; type: functional; details: sc
Mus musculus [6] = test: Inhibition of PQW-writhing in mice on subcutaneous administration at dose 25 mg/kg; Range of inhibition 35-69% (moderate activity); type: functional; details: sc
Mus musculus [7] = test: Inhibition of PQW-writhing in mice on subcutaneous administration at dose 10 mg/kg; Slight activity in the range of 10-34%; type: functional; details: sc
[8] = Compound was tested for the approximate analgesic lethal dose (ALD50) on rats; type: ADME, organism-based; details: rat, in vivo; read-out: ALD50
Rattus norvegicus [9] = species: Rattus norvegicus; test: The analgesic activity by D'Armour-Smith tail-flick assay in rats.; type: functional
Summary of the method: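 Rat tail-flick test. Compound was given sc in distilled water at 4, 8, 16 and 32 mg/kg, and percent analgesic activity was recorded at each dose. ED50 was calculated by Litchfield-Wilcoxon analysis with 95% confidence limits.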

Mus musculus [10] = test: (§1) Oral anti-writhing activity at a dose of 25 mg/kg administered perorally in PQW assay; type: functional
Summary of the method: (§2)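 Mouse phenylquinone writhing assay with the compound given orally at 25 mg/kg. Writhing was induced with 0.125% phenyl-p-benzoquinone in 5% aqueous ethanol, 10 mL/kg ip. Writhes were counted over 10 min after a 5-min wait, and percent inhibition was calculated against vehicle-treated controls.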

Rattus norvegicus [11] = test: as §1; type: functional; summary of the method: as §2
Mus musculus [12] = test: Inhibition of PQW-writhing in mice on subcutaneous administration at dose 10 mg/kg. compound showed 10-34% inhibition (slight activity); type: functional; details: sc

Which ED50 (Mus musculus [1]) does the source give for `NCc1cccc(N2CCc3cc(Cl)ccc32)c1` here?
Its ED50 is 4.2 mg/kg.

With `CCC(=O)O[C@](Cc1ccccc1)(c1ccccc1)[C@H](C)CN(C)C` [PROPOXYPHENE] as the compound, how does the ED50 (Mus musculus [1]) read?
The ED50 was 3.9 mg/kg.

With `NCc1cccc(CN2CCc3ccccc32)c1` as the compound, how does the inhibition in vivo at 10 mg/kg (Mus musculus [2]) read?
The inhibition in vivo at 10 mg/kg was 69%.

Which inhibition in vivo at 10 mg/kg (Mus musculus [3]) does the source give for `O=C(Cc1ccccc1)NCc1cccc(N2CCc3ccccc32)c1` here?
The inhibition in vivo at 10 mg/kg was 69%.

For `O=C(NCc1cccc(N2CCc3ccccc32)c1)C1CC1`, which inhibition in vivo at 10 mg/kg (Mus musculus [3]) is on record?
The inhibition in vivo at 10 mg/kg was 69%.

For `NCc1cccc(-n2ccc3cc(Cl)ccc32)c1`, which inhibition in vivo at 10 mg/kg (Mus musculus [4]) is on record?
Its inhibition in vivo at 10 mg/kg is 34%.

Which inhibition in vivo at 10 mg/kg (Mus musculus [5]) does the source give for `CN(C)Cc1cccc(N2CCc3ccccc32)c1` here?
Its inhibition in vivo at 10 mg/kg is 34%.

For `NCc1cccc(CN2CCc3cc(Cl)ccc32)c1`, which ED50 (Mus musculus [1]) is on record?
Its ED50 is 20.2 mg/kg.

For `CC(N)c1cccc(N2CCc3ccccc32)c1` (centres undefined), which inhibition in vivo at 10 mg/kg (Mus musculus [3]) is on record?
The inhibition in vivo at 10 mg/kg was 69%.

With `NC(c1ccccc1)c1cccc(N2CCc3ccccc32)c1` (centres undefined) as the compound, how does the inhibition in vivo at 10 mg/kg (Mus musculus [3]) read?
The inhibition in vivo at 10 mg/kg was 69%.

Which inhibition in vivo at 25 mg/kg (Mus musculus [6]) does the source give for `Nc1ccccc1N1CCc2ccccc21` here?
The inhibition in vivo at 25 mg/kg was 43%.

Which inhibition in vivo at 10 mg/kg (Mus musculus [3]) does the source give for `c1cc(CNCC2CC2)cc(N2CCc3ccccc32)c1` here?
The inhibition in vivo at 10 mg/kg was 69%.

For `COc1ccc2c(c1)CCN2Cc1cccc(CN)c1`, which inhibition in vivo at 10 mg/kg (Mus musculus [7]) is on record?
The inhibition in vivo at 10 mg/kg was 34%.

Which inhibition in vivo at 10 mg/kg (Mus musculus [3]) does the source give for `COc1ccc2c(ccn2-c2cccc(CN)c2)c1` here?
Its inhibition in vivo at 10 mg/kg is 69%.

Which inhibition in vivo at 10 mg/kg (Mus musculus [3]) does the source give for `NCCc1cccc(N2CCc3ccccc32)c1` here?
The inhibition in vivo at 10 mg/kg was 69%.

Which inhibition in vivo at 10 mg/kg (Mus musculus [5]) does the source give for `CNCc1cccc(N2CCc3ccccc32)c1` here?
The inhibition in vivo at 10 mg/kg was 34%.

With `COc1ccc2c(c1)CCN2c1cccc(CN)c1` as the compound, how does the inhibition in vivo at 10 mg/kg (Mus musculus [3]) read?
The inhibition in vivo at 10 mg/kg was 69%.

For `NCc1ccccc1N1CCc2ccccc21`, which ED50 (Mus musculus [1]) is on record?
The ED50 was 14.1 mg/kg.

For `CCOC(=O)NCc1cccc(N2CCc3ccccc32)c1`, which inhibition in vivo at 10 mg/kg (Mus musculus [5]) is on record?
The inhibition in vivo at 10 mg/kg was 34%.

Which ED50 (Mus musculus [1]) does the source give for `NCc1cccc(-n2ccc3ccccc32)c1` here?
The ED50 was 19.1 mg/kg.

Which inhibition in vivo at 10 mg/kg (Mus musculus [5]) does the source give for `c1ccc(CCNCc2cccc(N3CCc4ccccc43)c2)cc1` here?
Its inhibition in vivo at 10 mg/kg is 34%.

What does the source list for `NCc1cccc(N2CCc3ccccc32)c1`?
ED50 (Mus musculus [1]): 4.2 mg/kg; LD50 [8]: > 100 mg/kg; ED50 (Rattus norvegicus [9]): 27 mg/kg; inhibition in vivo at 25 mg/kg (Mus musculus [10]): 36%; inhibition in vivo at 25 mg/kg (Rattus norvegicus [11]): 19%

With `CC(C)=CCN1CC[C@]2(C)c3cc(O)ccc3C[C@H]1[C@H]2C` [(+)-PENTAZOCINE] as the compound, how does the ED50 (Mus musculus [1]) read?
The ED50 was 2.3 mg/kg.

And the ED50 (Rattus norvegicus [9])?
The ED50 was 14.6 mg/kg.

Which inhibition in vivo at 10 mg/kg (Mus musculus [12]) does the source give for `NCc1ccc(N2CCc3ccccc32)cc1` here?
Its inhibition in vivo at 10 mg/kg is 34%.
